Measurements published in ChEMBL document CHEMBL2034826, “Novel 1,2,4-triazole and imidazole derivatives of L-ascorbic and imino-ascorbic acid: synthesis, anti-HCV and antitumor activity evaluations” (Bioorg Med Chem, 2012).
In brackets after ≈: the same amount, converted by molar mass.

Experiments:
CCRF-CEM [1] = assay: Cytostatic activity against human CEM/0 after 72 hrs by cell counting; format: functional
Outline: (§1)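 Suspension leukaemia cells in RPMI-1640 with 10% FBS, 2 mM L-glutamine, 0.075% NaHCO3. Seeded at 5–7.5 × 10^4 cells/well with compound and grown at 37 °C for 48 h (L1210) or 72 h (CEM). Cells counted by Coulter counter. IC50 is the concentration that reduces viable cell number by 50%.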

WI-38 = assay: Antiproliferative activity against human WI38 cells after 72 hrs by MTT assay; format: cell-based; conditions: WI-38, 72 h
Outline: (§2)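 Monolayer lines grown in DMEM with 10% FBS, 2 mM L-glutamine, penicillin/streptomycin, 37 °C, 5% CO2. Seeded at 3000–6000 cells/well by doubling time, then compound added as five 10-fold dilutions (1 × 10^-8 to 1 × 10^-4 M), DMSO ≤0.1%, for 72 h. MTT read-out converted to percentage growth versus untreated wells. IC50 from linear regression. Quadruplicate points, three experiments.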

HepG2 = assay: Antiproliferative activity against human HepG2 cells after 72 hrs by MTT assay; format: functional, cell-based; conditions: HepG2, 72 h; outline: as §2
SW-620 = assay: Antiproliferative activity against human SW620 cells after 72 hrs by MTT assay; format: functional, cell-based; conditions: SW-620, 72 h; outline: as §2
[2] = Cytostatic activity against mouse L1210/0 after 48 hrs by cell counting; format: functional; conditions: L1210/0, 48 h; outline: as §1
MIA PaCa-2 = assay: Antiproliferative activity against human MIAPaCa2 cells after 72 hrs by MTT assay; format: functional, cell-based; conditions: MIA PaCa-2, 72 h; outline: as §2
[3] = Cytotoxicity against human HuH5.2 cells after 72 hrs by MTS assay; format: cell-based, Huh-5-2
Outline: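 Replicon-bearing Huh 5.2 cells treated in parallel with the antiviral plates using a four-step 1-to-5 dilution series for 72 h. Medium replaced with 5% MTS in phenol red-free medium for 1.5 h, absorbance read at 498 nm, and converted to percent of untreated controls. CC50 is the concentration that reduces metabolic activity by 50%, taken from the dose-response curve.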

CCRF-CEM [4] = assay: Ratio of ribavirin IC50 to compound IC50 for IMPDH in human CEM cells; format: cell-based
L1210 [5] = assay: Ratio of ribavirin IC50 to compound IC50 for IMPDH in mouse L1210 cells; format: cell-based
HeLa = assay: Antiproliferative activity against human HeLa cells after 72 hrs by MTT assay; format: functional, cell-based; outline: as §2
Hepatitis C virus = assay: Antiviral activity against HCV genotype 1b infected in HuH 5.2 cells expressing 1389luc-ubi-neo/NS3-3' assessed as inhibition of viral replication after 72 hrs by luciferase reporter gene assay; format: functional, organism-based, Hepacivirus hominis; conditions: Huh-5-2, 72 h
Outline: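 Huh 5.2 cells carrying the genotype 1b I389luc-ubi-neo/NS3-3'/5.1 replicon, seeded at 6500 cells/well in medium without Geneticin and left overnight. Four-step 1-to-5 compound dilutions, 72 h at 37 °C. Cells washed and lysed, then luciferase luminescence read and expressed as percent of untreated controls. EC50 and EC90 from the dose-response curve.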

MCF7 = assay: Antiproliferative activity against human MCF7 cells after 72 hrs by MTT assay; format: functional, cell-based; conditions: MCF7, 72 h; outline: as §2
[6] = Selectivity index, ratio of CC50 for human HuH5.2 cells to EC50 for HCV genotype 1b
L1210 [7] = assay: (§3) Inhibition of IMPDH in mouse L1210 cells assessed as […] after 20 to 60 mins; format: cell-based
Outline: (§4)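 Intact L1210 or CEM cells given [2,8-3H]hypoxanthine, which the cells convert to labelled IMP. IMPDH activity measured as 3H release, sampled at 20, 40 and 60 min with or without compound at varying concentrations. After centrifugation at 1100×g for 10 min, supernatant radioactivity counted. Free 3H before cell incubation was below 10% of added label.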

[8] = as §3; format: cell-based; outline: as §4
CCRF-CEM [9] = assay: (§5) Inhibition of IMPDH in human CEM cells assessed as […] after 20 to 60 mins; format: cell-based; outline: as §4
[10] = as §5; format: cell-based; conditions: CCRF-CEM; outline: as §4

## COc1cccc2c1C(=O)c1c(O)c3c(c(O)c1C2=O)C[C@@](O)(C(=O)CO)C[C@@H]3O[C@H]1C[C@H](N)[C@H](O)[C@H](C)O1 [DOXORUBICIN]
CCRF-CEM [1]
  IC50: 0.39 µM
WI-38
  IC50: 0.04 µM
HepG2
  IC50: 0.05 µM
SW-620
  IC50: 0.04 µM
[2]
  IC50: 1.3 µM
MIA PaCa-2
  IC50: 0.03 µM

## NC(=O)c1ncn(CCC2(O)NC(=O)C(OCc3ccccc3)=C2OCc2ccccc2)c1C(N)=O (stereo unspecified)
CCRF-CEM [1]
  IC50: 154 µM
WI-38
  IC50: 98 µM
HepG2
  IC50: > 100 µM
SW-620
  IC50: > 100 µM
[3]
  CC50 at 72 h: > 100 µg/mL
[2]
  IC50: 198 µM
CCRF-CEM [4]
  Ratio IC50: 50
MIA PaCa-2
  IC50: > 100 µM
L1210 [5]
  Ratio IC50: 50
HeLa
  IC50: > 100 µM
Hepatitis C virus
  EC50: > 100 µg/mL
  EC90: > 100 µg/mL
MCF7
  IC50: > 100 µM

## O=c1[nH]cc(F)c(=O)[nH]1 [FLUOROURACIL]
WI-38
  IC50: 24.7 µM
HepG2
  IC50: 56.2 µM
SW-620
  IC50: 6.68 µM
MIA PaCa-2
  IC50: 11.7 µM
HeLa
  IC50: 14.9 µM
MCF7
  IC50: 66.9 µM

## COC(=O)c1ncn(CCC2(O)NC(=O)C(OCc3ccccc3)=C2OCc2ccccc2)c1C(=O)OC (stereo unspecified)
CCRF-CEM [1]
  IC50: 35 µM
WI-38
  IC50: 52 µM
HepG2
  IC50: > 100 µM
SW-620
  IC50: > 100 µM
[3]
  CC50 at 72 h: > 100 µg/mL
[2]
  IC50: 46 µM
MIA PaCa-2
  IC50: 47 µM
HeLa
  IC50: 81 µM
Hepatitis C virus
  EC50: 36.6 µg/mL (≈ 70.2 µM)
  EC90: 81.3 µg/mL (≈ 156 µM)
MCF7
  IC50: > 100 µM

## COC(=O)c1ncn(CC=C2OC(=O)C(O)=C2O)n1 (mixture of isomers)
CCRF-CEM [1]
  IC50: > 500 µM
WI-38
  IC50: > 100 µM
HepG2
  IC50: > 100 µM
SW-620
  IC50: > 100 µM
[3]
  CC50 at 72 h: > 100 µg/mL
[2]
  IC50: 370 µM
MIA PaCa-2
  IC50: > 100 µM
HeLa
  IC50: > 100 µM
Hepatitis C virus
  EC50: 61.3 µg/mL
MCF7
  IC50: > 100 µM

## COC(=O)c1ncn(CC=C2OC(=O)C(OCc3ccccc3)=C2OCc2ccccc2)c1C(=O)OC (mixture of isomers)
[6]
  Ratio CC50/EC50: 5.3
CCRF-CEM [1]
  IC50: 10 µM
WI-38
  IC50: > 100 µM
HepG2
  IC50: 55 µM
SW-620
  IC50: 49 µM
[3]
  CC50 at 72 h: 70.5 µg/mL
[2]
  IC50: 32 µM
CCRF-CEM [4]
  Ratio IC50: 50
MIA PaCa-2
  IC50: 33 µM
L1210 [5]
  Ratio IC50: 50
HeLa
  IC50: 34 µM
Hepatitis C virus
  EC50: 13.3 µg/mL
  EC90: 22.7 µg/mL
MCF7
  IC50: 52 µM

## NC(=O)c1ncn([C@@H]2O[C@H](CO)[C@@H](O)[C@H]2O)n1 [RIBAVIRIN]
L1210 [7]
  inhibition: Dose-dependent effect
[8]
  IC50: 1 µM
CCRF-CEM [1]
  IC50: 63 µM
CCRF-CEM [9]
  inhibition: Dose-dependent effect
[10]
  IC50: 1 µM
[2]
  IC50: 22 µM

## NC(=O)c1ncn(CCC2(O)NC(=O)C(OCc3ccccc3)=C2OCc2ccccc2)n1 (stereo unspecified)
CCRF-CEM [1]
  IC50: 445 µM
WI-38
  IC50: > 100 µM
HepG2
  IC50: 66 µM
SW-620
  IC50: > 100 µM
[3]
  CC50 at 72 h: > 100 µg/mL
[2]
  IC50: ≥ 500 µM
MIA PaCa-2
  IC50: > 100 µM
HeLa
  IC50: > 100 µM
Hepatitis C virus
  EC50: > 100 µg/mL
  EC90: > 100 µg/mL
MCF7
  IC50: 61 µM

## COC(=O)c1ncn(CC=C2OC(=O)C(OCc3ccccc3)=C2OCc2ccccc2)n1 (mixture of isomers)
CCRF-CEM [1]
  IC50: 44 µM
WI-38
  IC50: > 100 µM
HepG2
  IC50: 70 µM
SW-620
  IC50: > 100 µM
[3]
  CC50 at 72 h: > 100 µg/mL
[2]
  IC50: 103 µM
CCRF-CEM [4]
  Ratio IC50: 50
MIA PaCa-2
  IC50: 80 µM
L1210 [5]
  Ratio IC50: 50
HeLa
  IC50: 97 µM
Hepatitis C virus
  EC50: 78.5 µg/mL
  EC90: > 100 µg/mL
MCF7
  IC50: 54 µM

## COC(=O)c1ncn(C[C@H](O)[C@H]2OC(=O)C(OCc3ccccc3)=C2OCc2ccccc2)n1
CCRF-CEM [1]
  IC50: > 100 µM
WI-38
  IC50: > 100 µM
HepG2
  IC50: > 100 µM
SW-620
  IC50: > 100 µM
[3]
  CC50 at 72 h: > 100 µg/mL
[2]
  IC50: > 100 µM
MIA PaCa-2
  IC50: > 100 µM
HeLa
  IC50: > 100 µM
Hepatitis C virus
  EC50: 62.1 µg/mL (≈ 133 µM)
MCF7
  IC50: > 100 µM

## N#Cc1ncn(C/C=C2\OC(=O)C(OCc3ccccc3)=C2OCc2ccccc2)c1C#N (mixture of isomers)
CCRF-CEM [1]
  IC50: 7.3 µM
WI-38
  IC50: 73 µM
HepG2
  IC50: 92 µM
SW-620
  IC50: 73 µM
[3]
  CC50 at 72 h: > 100 µg/mL
[2]
  IC50: 21 µM
MIA PaCa-2
  IC50: 36 µM
HeLa
  IC50: 59 µM
Hepatitis C virus
  EC50: > 100 µg/mL
  EC90: > 100 µg/mL
MCF7
  IC50: 63 µM
